# Test results taken from PubChem BioAssay.
# Values without a mark were called inactive. The list shows a part of the results. Calls of active or inactive are those of the source.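 Rule for the calls, unless noted: active = duplicate-averaged activation above buffer control mean plus 5 SD of those controls; inactive = the rest.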
# Tests used:
# [1] = nonspecific flux increase, KCNQ1-free cells – parental CHO cells, counter-screen for KCNQ1 potentiator project (AID 493006); conditions: parental CHO-K1 cells, FluxOR thallium flux, at 10 µM; stronger effect = higher value;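 for activation: fluorescence ratio of max minus min over baseline after K+ and Tl+ depolarization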
# Procedure, shortened: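 Material: untransfected host CHO-K1 cells with FluxOR thallium dye. Timing: overnight 37 °C plating, 90 min RT dye, 20 min compound. Detection: kinetic FluxOR fluorescence, 10 s baseline, 110 s after stimulus. Read-out basis: max-minus-min fluorescence over baseline, percent of buffer-to-R-L3 span. Replicates: duplicate wells per compound, percent values averaged.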
# [2] = molecular target: Potassium voltage-gated channel subfamily KQT member 1 (Homo sapiens) (UniProt P51787); assay: enhancement of KCNQ1 channel thallium flux – FluxOR thallium flux, CHO cells, duplicates, confirmation (AID 493007;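 active = potentiation averaged over duplicate wells exceeding buffer-only control mean by more than 3 SD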;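 for outcome: cells depolarized by a potassium plus thallium sulfate stimulus after compound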); conditions: KCNQ1 cell line, FluxOR thallium flux fluorescence, at 10 µM; stronger effect = higher value, % of reference activator effect, buffer zero
# Procedure, shortened: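 Test system – KCNQ1-expressing CHO cell line · Incubation – FluxOR dye loading 90 min, compound exposure 20 min, room temperature · Detection – FluxOR Tl+ flux fluorescence, 10 s baseline plus 110 s recording · Controls – buffer-only wells as 0% and R-L3 activator as 100%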
# [3] = molecular target: Potassium voltage-gated channel subfamily KQT member 2 (Rattus norvegicus) (UniProt O88943); assay: KCNQ2 thallium flux enhancement – KCNQ2-CHO-K1 cells, selectivity assay for KCNQ1 potentiator project (AID 493009;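 active = mean duplicate potentiation above the buffer control mean plus 5 SD of buffer wells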;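 note: assay conditions were tuned for KCNQ1 rather than KCNQ2 modulators; signal is max minus min fluorescence divided by baseline after thallium stimulus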); conditions: FluxOR thallium flux fluorescence, at 10 µM; stronger effect = higher value, scaled: buffer 0, activator control 100
# [4] = molecular target: Potassium voltage-gated channel subfamily KQT member 1 (Homo sapiens) (UniProt P51787); assay: KCNQ1 activators by electrophysiology – IonWorks patch clamp, KCNQ1-CHO cells, orthogonal assay for KCNQ1 potentiator project, confirmation (AID 493184;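 active = current rise at least 3 SD above the untreated control mean in each of two repeat wells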;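 for current potentiation: percent change of the same well's current before compound addition so 0% = no change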); conditions: automated patch clamp current, at 10 µM; stronger effect = higher value
# Procedure, shortened: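 Read-out: Percent current increase versus pre-compound level | Assay system: CHO cells carrying KCNQ1 | Measured by: Automated perforated-patch electrophysiology | Medium: External bath solution at pH 7.4 | Dosing: One dose, 10 µM final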
# [5] = molecular target: T1, Potassium voltage-gated channel subfamily E member 1 (Homo sapiens) + Potassium voltage-gated channel subfamily KQT member 1 (Homo sapiens) (UniProt P15382+P51787); assay: KCNQ1-E1 channel activation – thallium flux, CHO-K1 KCNQ1/E1 cells, selectivity assay for KCNQ1 potentiator project, confirmation (AID 493186;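 active = mean duplicate activation above the buffer control mean plus 5 SD of those controls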); conditions: FluxOR thallium flux, at 10 µM; stronger effect = higher value
# Procedure, shortened: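 Test system: CHO-K1 cells with KCNQ1/E1; dosing: one test concentration; signal: FluxOR Tl+ flux fluorescence, kinetic read; incubation: 90-min dye loading then 20-min compound exposure, both at room temperature; read-out basis: percent of R-L3 effect over buffer; replication: duplicate wells per compound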
# [6] = molecular target: Potassium voltage-gated channel subfamily KQT member 1 (Homo sapiens) (UniProt P51787); assay: blockers of human KCNQ1 channel – cell-based, Tl flux, duplicate, confirmation (AID 588353;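 active = primary screen active, with duplicate mean exceeding buffer control mean plus 3 SD of buffer wells, cut at about 28% in these data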;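 note: 0% = buffer control ratio and 100% = XE991 inhibitor control ratio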); conditions: KCNQ1 cell line, FluxOR thallium flux fluorescence, at 10 µM, stronger effect = higher value
# Procedure, shortened: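 Material: stable KCNQ1-expressing CHO cell line. Incubation: compound exposure 20 min at room temperature. Replication: duplicates, mean used. Control set: buffer and XE991. Evaluation: percent inhibition relative to buffer and XE991. Reagent: Tl2SO4 plus K2SO4 stimulus, each 12.5 mM in 5x stock. Measured by: thallium-sensitive FluxOR dye fluorescence.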
# [7] = nonspecific activity in CHO-K1 cells without KCNQ1 – parental CHO cells, Tl flux, counter-screen for KCNQ1 inhibitor project (AID 588366;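 active = mean of duplicate thallium-flux fluorescence ratios in parental host cells more than 5 SD below the buffer control mean, cut at about 0.38 in these data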;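 note: ratio is peak minus minimum fluorescence divided by baseline fluorescence; actives read low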); conditions: parental CHO-K1, FluxOR thallium flux fluorescence ratio; at 10 µM; stronger effect = lower value; zero means no signal rise above baseline
# Procedure, shortened: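 material = parental CHO-K1 cells lacking KCNQ1 channel expression | schedule = FluxOR dye loading 90 min, compound exposure 20 min, room temperature | technique = kinetic Tl+ flux fluorescence with FluxOR dye | controls = assay buffer-only wells as negative controls | replicates = each compound tested in duplicate wells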
# [8] = molecular target: Potassium voltage-gated channel subfamily KQT member 1 (Homo sapiens) (UniProt P51787); assay: block of human KCNQ1 potassium current – cell-based, automated electrophysiology, orthogonal assay, confirmation (AID 624120;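 active = KCNQ1 current drop exceeding 3 SD of negative control wells, seen in both duplicate runs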); conditions: KCNQ1-CHO cells, automated patch clamp current; at 10 µM
# Procedure, shortened: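 System: KCNQ1-expressing CHO cells; Medium: external buffer at pH 7.4; Probe or stimulus: 2,000 ms voltage steps to +40 mV from -80 mV; Compound: 10 µM final, single dose; Technique: automated perforated-patch voltage clamp using amphotericin B; Measure: percent change in steady-state +40 mV current, post- versus pre-compound; Benchmarks: negative controls; Replication: duplicates.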
# [9] = molecular target: Potassium voltage-gated channel subfamily KQT member 2 (Rattus norvegicus) (UniProt O88943); assay: block of rat KCNQ2 potassium channel – cell-based, selectivity assay for KCNQ1 inhibitor project (AID 651746;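 active = mean percent inhibition of the KCNQ2 thallium signal more than 5 SD above the buffer-only control wells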;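 for inhibition: 0% = buffer control wells and 100% = XE-991 inhibitor control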); conditions: KCNQ2 cells, FluxOR thallium flux fluorescence, at 10 µM; stronger effect = higher value
# [10] = molecular target: T1, Potassium voltage-gated channel subfamily E member 1 (Homo sapiens) + Potassium voltage-gated channel subfamily KQT member 1 (Homo sapiens); assay: block of human IKs channel complex – CHO-K1 cells, thallium flux, FluxOR, selectivity assay for KCNQ1 inhibitor project (AID 652147;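 active = mean percent inhibition of duplicate wells above the buffer-only control mean plus 3 SD of those controls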;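 for inhibition: 0% = buffer only wells and 100% = XE-991 inhibitor control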); conditions: KCNQ1/KCNE1 cells, FluxOR thallium flux fluorescence, at 10 µM; stronger effect = higher value
# Procedure, shortened: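 Assay system: KCNQ1/KCNE1 cells | Timing: FluxOR dye loading 90 min, compound exposure 20 min, both room temperature | Detection: Kinetic FluxOR thallium-sensitive fluorescence, 1 Hz sampling, 150 s post-stimulus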
# Potassium voltage-gated channel subfamily KQT member 2 (Rattus norvegicus), sequence (O88943 whole entry, looked up): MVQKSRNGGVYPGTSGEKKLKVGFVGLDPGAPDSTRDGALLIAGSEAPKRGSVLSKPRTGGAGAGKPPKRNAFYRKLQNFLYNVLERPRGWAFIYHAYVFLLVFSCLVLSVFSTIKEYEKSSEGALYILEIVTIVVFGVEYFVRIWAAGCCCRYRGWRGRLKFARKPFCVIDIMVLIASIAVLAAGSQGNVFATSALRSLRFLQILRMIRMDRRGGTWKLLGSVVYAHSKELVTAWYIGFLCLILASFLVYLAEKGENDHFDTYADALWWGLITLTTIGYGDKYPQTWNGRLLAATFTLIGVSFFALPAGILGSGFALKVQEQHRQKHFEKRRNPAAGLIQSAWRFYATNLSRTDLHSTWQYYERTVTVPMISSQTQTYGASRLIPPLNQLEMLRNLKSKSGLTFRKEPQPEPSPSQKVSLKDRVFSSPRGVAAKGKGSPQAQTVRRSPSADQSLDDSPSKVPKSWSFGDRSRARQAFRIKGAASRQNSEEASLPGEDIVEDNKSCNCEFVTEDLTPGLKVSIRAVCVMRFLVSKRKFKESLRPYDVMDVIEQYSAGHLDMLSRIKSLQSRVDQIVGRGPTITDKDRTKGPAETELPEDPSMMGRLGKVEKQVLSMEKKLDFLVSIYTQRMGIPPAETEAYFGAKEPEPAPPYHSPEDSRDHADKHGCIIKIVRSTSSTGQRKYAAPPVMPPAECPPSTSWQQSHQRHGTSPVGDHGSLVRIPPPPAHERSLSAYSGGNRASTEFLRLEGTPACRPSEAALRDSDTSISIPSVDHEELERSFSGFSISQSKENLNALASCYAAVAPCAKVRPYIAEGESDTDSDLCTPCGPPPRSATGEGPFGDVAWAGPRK
# T1 sequence (P51787 whole entry, looked up): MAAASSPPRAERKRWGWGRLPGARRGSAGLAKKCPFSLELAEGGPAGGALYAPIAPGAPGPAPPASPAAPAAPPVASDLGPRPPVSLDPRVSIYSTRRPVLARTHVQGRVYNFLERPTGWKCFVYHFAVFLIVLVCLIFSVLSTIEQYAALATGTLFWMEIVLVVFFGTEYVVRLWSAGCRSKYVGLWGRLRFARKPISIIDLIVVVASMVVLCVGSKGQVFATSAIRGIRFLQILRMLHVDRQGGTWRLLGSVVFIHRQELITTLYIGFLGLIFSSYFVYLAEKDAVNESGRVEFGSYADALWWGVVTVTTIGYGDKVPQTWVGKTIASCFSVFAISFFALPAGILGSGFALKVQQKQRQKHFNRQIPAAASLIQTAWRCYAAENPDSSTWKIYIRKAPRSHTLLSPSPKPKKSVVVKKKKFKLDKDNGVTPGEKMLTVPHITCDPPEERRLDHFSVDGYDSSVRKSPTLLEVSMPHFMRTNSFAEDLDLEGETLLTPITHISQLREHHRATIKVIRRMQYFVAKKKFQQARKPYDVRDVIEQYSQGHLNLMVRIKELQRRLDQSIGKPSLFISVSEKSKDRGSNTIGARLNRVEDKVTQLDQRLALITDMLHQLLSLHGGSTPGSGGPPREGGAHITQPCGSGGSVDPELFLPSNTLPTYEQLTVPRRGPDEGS
# Potassium voltage-gated channel subfamily KQT member 1 (Homo sapiens), sequence (P51787 whole entry, looked up): as above
smiles,measurement,setting,value
Cc1cc(C)c2c(=O)n(CC(=O)Nc3ccc(Cl)cc3)sc2n1,outcome,[1],inactive
same,potentiation,[2],25% (active)
same,outcome,[3],inactive
same,outcome,[4],inactive
same,outcome,[5],inactive
CC1CC(=S)Nc2ccccc2N1C(=O)Nc1ccccc1 (stereo not drawn),outcome,[1],inactive
same,outcome,[2],inactive
same,outcome,[3],inactive
same,outcome,[4],inactive
same,outcome,[5],inactive
O=C(NC(=S)NC1CCCc2ccccc21)c1ccc(F)cc1 (stereo not drawn),outcome,[1],inactive
same,potentiation,[2],19.5% (active)
same,outcome,[4],inactive
same,outcome,[5],inactive
CC(C)COc1ccc(-c2nn(-c3ccccc3)cc2C(=O)Nc2nccs2)cc1,outcome,[1],inactive
same,outcome,[2],inactive
same,outcome,[4],inactive
same,outcome,[5],inactive
CCOc1cc(S(=O)(=O)Nc2ccc(Cl)cn2)ccc1Cl,outcome,[1],inactive
same,outcome,[2],inactive
same,outcome,[4],inactive
COc1ccc(C2c3ccc4ccccc4c3Oc3ncn(CCCO)c(=N)c32)cc1OC (stereo not drawn),outcome,[1],inactive
same,outcome,[2],inactive
same,outcome,[4],inactive
same,outcome,[5],inactive
CN(C(=S)NC(=O)c1ccccc1Br)C1CCCCC1,activation,[1],206% (active)
same,potentiation,[2],44% (active)
same,outcome,[4],inactive
Cc1ccc(NC(=O)Cn2nc(C)c3ccccc3c2=O)c(C)c1,outcome,[1],inactive
same,outcome,[2],inactive
same,outcome,[4],inactive
CCS(=O)(=O)N1Cc2ccccc2CC1C(=O)Nc1cccc(S(=O)(=O)N(C)C)c1 (stereo not drawn),outcome,[1],inactive
same,outcome,[2],inactive
same,outcome,[4],inactive
same,outcome,[5],inactive
CCOC(=O)N1CCN(C(=O)C2CCN(c3ncnc4c3sc3cccc(F)c34)CC2)CC1,inhibition,[6],109% (active)
same,fluorescence ratio (Tl flux),[7],0.427
same,outcome,[8],active
same,inhibition,[9],105% (active)
same,inhibition,[10],90% (active)
CCn1c(C)c(C)c2cc(C(=O)N3CCN(c4cccc(C)c4C)CC3)ccc21,inhibition,[6],106% (active)
same,fluorescence ratio (Tl flux),[7],0.475
same,outcome,[8],inactive
same,inhibition,[9],66.3% (active)
same,inhibition,[10],180% (active)
O=C(CSc1nc(-c2ccccc2)cs1)N1CCc2ccccc21,outcome,[1],inactive
same,outcome,[2],inactive
same,outcome,[4],inactive
O=C(OCc1ccccc1)C1=NNC2C(=O)N(c3ccccc3)C(=O)C12 (stereo not drawn),outcome,[1],inactive
same,outcome,[2],inactive
same,outcome,[4],inactive
same,outcome,[5],inactive
Cc1cccc(N2CCN(C(=O)c3cnn4c(C(F)F)cc(-c5ccccc5)nc34)CC2)c1C,inhibition,[6],146% (active)
same,fluorescence ratio (Tl flux),[7],0.416
same,outcome,[8],inactive
same,inhibition,[9],115% (active)
O=C(NC(=S)Nc1ccc(Br)cn1)c1cccs1,outcome,[1],inactive
same,outcome,[2],inactive
same,outcome,[4],inactive
Cc1ccc(/C=C2\SC(=S)N(NS(=O)(=O)c3ccc(C)cc3)C2=O)cc1,outcome,[1],inactive
same,potentiation,[2],25.5% (active)
same,current potentiation,[4],21.1% (active)
same,outcome,[5],inactive
S=c1[nH]nc(-c2ccccc2)n1/N=C/c1ccc(-c2ccccc2Cl)o1,outcome,[1],inactive
same,outcome,[2],inactive
same,outcome,[4],inactive
same,outcome,[5],inactive
C/C(=N\OCC(=O)Nc1ccc(OC(F)(F)F)cc1)c1ccc2c(c1)OCCO2,outcome,[1],inactive
same,outcome,[2],inactive
same,outcome,[4],inactive
O=C(NC(=S)Nc1nc2c(s1)CCCC2)c1ccc(C(=O)c2ccccc2)cc1,activation,[1],138% (active)
same,potentiation,[2],30% (active)
same,outcome,[4],inactive
O=C(c1ccc(COc2c(F)c(F)cc(F)c2F)o1)N1CCN(c2ccc(Cl)cc2)CC1,outcome,[1],inactive
same,outcome,[2],inactive
same,outcome,[4],inactive
Cc1cccc(Nc2ccccc2C(=O)NCc2ccco2)c1C,inhibition,[6],134% (active)
same,fluorescence ratio (Tl flux),[7],0.394
same,outcome,[8],inactive
same,inhibition,[9],101% (active)
same,inhibition,[10],198% (active)
COc1cccc(CN2CCN(Cc3cc4ccccc4[nH]3)CC2CCO)c1 (stereo not drawn),outcome,[1],inactive
same,potentiation,[2],20% (active)
same,outcome,[4],inactive
same,outcome,[5],inactive
CCSc1nsc(NC(=O)Nc2cccc(C(C)=O)c2)n1,inhibition,[6],112% (active)
same,fluorescence ratio (Tl flux),[7],0.514
same,outcome,[8],inactive
same,outcome,[9],inactive
same,outcome,[10],inactive
N#C/C(=C/c1cn(-c2ccccc2)nc1-c1cccc(OCc2ccc(F)cc2)c1)C(=O)NCCCn1ccnc1,outcome,[1],inactive
same,outcome,[2],inactive
same,outcome,[4],inactive
CCOc1ccc(-n2c(=S)sc3c(=O)n(-c4ccccc4)c(SC)nc32)cc1,outcome,[1],inactive
same,outcome,[2],inactive
same,outcome,[4],inactive
Cn1c(=O)c2c(ncn2CC(=O)OCC(=O)Nc2cc(Cl)ccc2Cl)n(C)c1=O,outcome,[1],inactive
same,outcome,[2],inactive
same,outcome,[4],inactive
Cc1ccc(-c2nn(-c3ccccc3)cc2/C=N/n2c(-c3cccs3)n[nH]c2=S)cc1,outcome,[1],inactive
same,potentiation,[2],23% (active)
same,outcome,[4],inactive
same,outcome,[5],inactive
COC(=O)c1ccc(CSc2nnc(SCc3ccc(C(=O)OC)o3)s2)o1,outcome,[1],inactive
same,outcome,[2],inactive
same,outcome,[4],inactive
COc1cccc(NC(=O)CSCc2cc(=O)n3ccsc3n2)c1,outcome,[1],inactive
same,outcome,[2],inactive
same,outcome,[4],inactive
NC(=O)c1ccc(N2CCNC(=O)C2)c([N+](=O)[O-])c1,outcome,[1],inactive
same,outcome,[2],inactive
same,outcome,[4],inactive
COCC(=O)Nc1nnc(SCC(=O)N2C(C)CCCC2C)s1 (stereo not drawn),outcome,[1],inactive
same,outcome,[2],inactive
same,outcome,[4],inactive
same,outcome,[5],inactive
CC1(c2ccc(OC(F)F)cc2)NC(=O)N(CC(=O)Nc2ccccc2)C1=O (stereo not drawn),outcome,[1],inactive
same,outcome,[2],inactive
same,outcome,[4],inactive
same,outcome,[5],inactive
O=C(c1nnsc1S(=O)c1ccc(Cl)cc1)N1CCOCC1 (stereo not drawn),outcome,[1],inactive
same,potentiation,[2],17.5% (active)
same,outcome,[4],inactive
same,outcome,[5],inactive
CCc1ccc(C2c3[nH]c4ccccc4c3CCN2C(=O)CN2CCN(CC)CC2)cc1 (stereo not drawn),outcome,[1],inactive
same,outcome,[2],inactive
same,outcome,[4],inactive
Cc1ccc(Nc2c(-c3ccc(C)o3)nc3cnccn23)cc1,outcome,[1],inactive
same,outcome,[2],inactive
same,outcome,[4],inactive
COc1cccc2c1C(=O)C=C(C)C2=O,outcome,[1],inactive
same,outcome,[2],inactive
same,outcome,[4],inactive
